Reference: PMC8596596 (Journal of Clinical Pharmacology, 2021)
Where “and” joins values, the source holds several entries; their conditions need not be identical. Identical values can stand only once. Like-named read-outs stand apart in the source and are kept apart here.

Key:
[1] = biological target: M4 mAChR; conditions: read-out: equilibrium dissociation constant [Kd] for M4; cited from earlier work
[2] = test system: healthy elderly subjects; assay: Body sway; type: in vivo, human; conditions: 22 hours postdose
In short: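 Crossover in healthy elderly subjects given oral 2 mg, 4 mg or placebo. Postural stability was measured with a body sway meter recording movement in a single plane over 2 minutes, with movements integrated. Measured twice predose and at 1, 2.5, 4, 7 and 22 h postdose. Analysis used mixed-model ANCOVA with time and treatment factors and the average baseline as covariate.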

[3] = test system: healthy elderly subjects; assay: Population PK-PD model; type: in vivo, human
[4] = biological target: M3 mAChR; conditions: read-out: equilibrium dissociation constant [Kd] for M3; cited from earlier work
[5] = test system: healthy elderly subjects; assay: Adaptive tracking test; type: in vivo, human; conditions: for decrease in mean adaptive tracking test performance: vs placebo
In short: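 Randomized, double-blind, placebo-controlled 3-way crossover in 12 subjects aged 65–80 years (MMSE ≥28). Single oral doses of 2 or 4 mg test compound or placebo, 1-week washout. Joystick pursuit task: the subject keeps a dot inside a randomly moving circle, whose speed rises with success and falls with failure. Tested twice predose and at 1, 2.5, 4, 7 and 22 h. Mixed-model ANCOVA with baseline covariate; least-squares means versus placebo.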

[6] = test system: healthy elderly subjects; assay: Safety and tolerability; type: in vivo, human; conditions: 2 and 4 mg oral
In short: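 Safety was monitored through treatment-emergent adverse events, laboratory tests, vital signs and ECG during each period. Randomization gave the 4-mg dose only after the 2-mg study day had been completed. A snack was given within 30 minutes before dosing, and caffeine and nicotine were not allowed. Oral single doses with a 1-week washout.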

[7] = biological target: M1 mAChR; conditions: read-out: equilibrium dissociation constant [Kd] for M1; cited from earlier work
[8] = test system: healthy elderly subjects; assay: Saccadic and smooth pursuit eye movements; type: in vivo, human
In short: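 Subjects followed a horizontally moving target on a screen 58 cm away. The target moved continuously for smooth pursuit and jumped side to side for saccades, and movements were recorded by computer. Oral 2 mg, 4 mg or placebo in a crossover design in healthy elderly subjects; tests predose and at 1, 2.5, 4, 7 and 22 h. Mixed-model ANCOVA with baseline covariate.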

[9] = test system: healthy elderly subjects; assay: Visual analog scales; type: in vivo, human; conditions: both doses (2 and 4 mg)
In short: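 Bond and Lader visual analog scales rated alertness, mood and calmness, and nausea was rated on a 100-mm line. Oral 2 mg, 4 mg or placebo in a crossover design in healthy elderly subjects. Ratings were made repeatedly predose and up to 22 h postdose. Analysed by mixed-model ANCOVA with baseline covariate against placebo.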

[10] = test system: healthy elderly subjects; assay: N-back task; type: in vivo, human; conditions: vs placebo
[11] = test system: healthy elderly subjects; assay: Pupillometry; type: in vivo, human
In short: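 Pupil images were taken with a digital camera and single flash. Pupil and iris diameters were measured horizontally in pixels, and the pupil/[…] diameter ratio was calculated for each eye. Oral 2 mg, 4 mg or placebo in a crossover design in healthy elderly subjects. Measured twice predose and at 1, 2.5, 4, 7 and 22 h. Mixed-model ANCOVA with baseline covariate against placebo.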

[12] = test system: healthy elderly subjects; assay: Mismatch negativity auditory event-related potential; type: in vivo, human; conditions: vs placebo
In short: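 Passive auditory oddball while subjects watched a silent movie. 750 tones were given (600 frequent, 150 deviant), each 150 ms at 75 dB, at a fixed 2 Hz rate. Event-related potential recorded by EEG. Healthy elderly subjects received oral 2 or 4 mg or placebo in a crossover design with repeated postdose sessions. Compared with placebo by mixed-model analysis.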

[13] = test system: healthy elderly subjects; assay: Visual-verbal learning test; type: in vivo, human; conditions: 4 mg oral, vs placebo
In short: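 A 30-word list was presented. Immediate recall rounds assessed acquisition at 1.5 h postdose, followed by delayed recall and recognition. Subjects received oral 4 mg, 2 mg or placebo in a crossover design; single-occasion test. Analysed by mixed-model ANOVA with treatment and period as fixed factors and subject as random factor, comparing least-squares means with placebo.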

[14] = biological target: M5 mAChR; conditions: read-out: equilibrium dissociation constant [Kd] for M5; cited from earlier work
[15] = cited from earlier work
[16] = Population PK model; type: in vivo, human; conditions: oral
In short: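 Nonlinear mixed-effects modelling of plasma concentrations after oral 2 and 4 mg in healthy elderly subjects. 1-, 2- and 3-compartment models were explored, with or without absorption lag time and transit compartments. Between-subject and between-occasion variability were added bottom-up (P < .01). Age, sex, weight and BMI were tested as covariates (forward P < .01, backward P < .001). The final model had 2 compartments with linear elimination.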

[17] = test system: healthy elderly subjects; assay: Finger tapping test; type: in vivo, human; conditions: both doses (2 and 4 mg)
In short: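 Finger tapping with the index finger of the dominant hand on a computer space bar, as fast as possible. Each session had 5 trials of 10 s, and mean tapping rate and SD were analysed. Oral 2 mg, 4 mg or placebo in a crossover design; tests predose and at 1, 2.5, 4, 7 and 22 h. Mixed-model ANCOVA with baseline covariate.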

[18] = Plasma pharmacokinetics, noncompartmental analysis; type: in vivo; conditions: human, po
In short: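 K2-EDTA plasma underwent liquid-liquid extraction and LC-MS/MS: phenyl column, isocratic 0.025% NH4OH in 67% acetonitrile, positive MRM at m/z 312→143, deuterated internal standard. QC levels were 0.300, 1.50 and 8.00 ng/mL. Parameters were obtained by noncompartmental analysis.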

[19] = biological target: M2 mAChR; conditions: read-out: equilibrium dissociation constant [Kd] for M2; cited from earlier work
[20] = test system: healthy subjects; conditions: cited from earlier work
[21] = test system: healthy subjects; conditions: cited from earlier work; remark: listed apart in the source

OC(CCN1CCCCC1)(c1ccccc1)C1CC2C=CC1C2 (centres unmarked) [biperiden]
Kd [1]: 2.4 ± 0.03 nM | body sway, recovery [2]: not normalized 22 hours postdose | adaptive tracking, linear concentration-effect slope [3]: −0.98 percentage point/ng/mL | n-back 0-back accuracy measure, drug effect [3]: No significant effect | n-back 0-back reaction time, Emax [3]: 288.5 milliseconds | n-back 0-back reaction time, Hill coefficient [3]: 2.25 | n-back 1-back accuracy measure, linear drug effect slope [3]: -0.011 ng⁻¹ mL⁻¹ | n-back 1-back reaction time, linear drug effect slope [3]: 16.18 ms/ng/mL | n-back 2-back reaction time, linear drug effect slope [3]: 11.08 ms/ng/mL | Kd [4]: 3.9 ± 0.1 nM | decrease in mean adaptive tracking test performance ([5]; 2 mg oral): 1.36 percentage point | adaptive tracking, change compared with placebo ([5]; 4 mg oral): −2.1 percentage point | decrease in mean adaptive tracking test performance ([5]; 4 mg oral): 2.10 percentage point and 2.1 percentage point | tolerability [6]: well tolerated | tolerability ([6]; listed as Biperiden): very well tolerated | Kd [7]: 0.48 ± 0.02 nM | smooth pursuit, effect ([8]; 2 mg oral, vs placebo): No significant effect | smooth pursuit decrease ([8]; 4 mg oral, vs placebo): 3.55 percentage point | saccadic inaccuracy, peak velocity, or reaction time, effect ([8]; both doses (2 and 4 mg) vs placebo): No significant effects | VAS Bond and Lader subscales of mood, alertness, and calmness, change [9]: No significant changes | VAS nausea scores, change [9]: No significant changes | n-back reaction time and accuracy, change ([10]; 2 mg oral): No significant change | n-back 0-back condition reaction time, mean difference ([10]; 4 mg oral): 37.2 milliseconds | n-back 1-back condition reaction time, mean difference ([10]; 4 mg oral): 49.9 milliseconds | n-back 2-back condition accuracy, decrease ([10]; 4 mg oral): 0.06 | n-back task reaction time increase ([10]; 4 mg oral): ≤ 50 millisecond | pupil/iris ratio left eye, mean difference ([11]; 4 mg oral, vs placebo): 0.065 | pupil/iris ratio right eye, mean difference ([11]; 4 mg oral, vs placebo): 0.07341 | pupil/iris ratio in both eyes, recovery ([11]; 22 hours postdose): not normalized 22 hours postdose | MMN latency at Fz, increase ([12]; 2 mg oral): 12.1 milliseconds | MMN latency at Fz, increase ([12]; 4 mg oral): 13.9 milliseconds | VVLT second immediate recall round, fewer words recalled [13]: 2.5 words | VVLT third immediate recall round, fewer words recalled [13]: 2.9 words | Kd [14]: 6.3 ± 0.1 nM | bioavailability ([15]; assumed, oral ref 18): approximately 33% | Tmax ([15]; postdose, as stated for previous studies): approximately 1 hour | half-life ([16]; human, plasma): 29.5 h | Absorption rate constant ([16]; population PK estimate): 2.73 (BOV = 97.7%) /hour | Clearance ([16]; population PK estimate): 78.06 (IIV = 172%, BOV = 12%) L/h/F | Lag time ([16]; population PK estimate): 0.54 (BOV = 75%) hours | Volume of distribution—central ([16]; population PK estimate): 491.40 (IIV = 79.5%) L/F | tapping-test performance, change [17]: No significant changes | AUC(0-t) ([18]; 2 mg): 0.0184 µg·h/mL | Cmax ([18]; 2 mg): 3.51 ng/mL | AUC(0-t) ([18]; 4 mg): 0.0395 µg·h/mL | Cmax ([18]; 4 mg): 7.45 ng/mL | Tmax ([18]; 4 mg): 2 h | Kd [19]: 6.3 ± 0.5 nM

NC(=O)C(c1ccccc1)(c1ccccc1)[C@@H]1CCN(CCc2ccc3c(c2)CCO3)C1 [darifenacin]
effect on body sway [20]: increase body sway

CN1[C@@H]2C[C@@H](OC(=O)[C@H](CO)c3ccccc3)C[C@H]1[C@@H]1O[C@@H]12 [scopolamine]
peak saccadic velocity, effect [21]: concentration‐related decrease
